Source: ChEMBL document CHEMBL1811881, “Development of 3-substituted-androsterone derivatives as potent inhibitors of 17β-hydroxysteroid dehydrogenase type 3” (Bioorg Med Chem, 2011)

Experiments:
Format in all cases: cell-based
[1] = target: T1, 17-beta-hydroxysteroid dehydrogenase type 3 (Homo sapiens) (UniProt P37058); assay: Inhibition of 17Beta-HSD3 expressed in intact HEK293 cells assessed as transformation of [14C]-4-androstene-3,17-dione into [14C]-testosterone in presence of NADPH at 0.1 uM after 1 hr incubation
T1 sequence (whole entry): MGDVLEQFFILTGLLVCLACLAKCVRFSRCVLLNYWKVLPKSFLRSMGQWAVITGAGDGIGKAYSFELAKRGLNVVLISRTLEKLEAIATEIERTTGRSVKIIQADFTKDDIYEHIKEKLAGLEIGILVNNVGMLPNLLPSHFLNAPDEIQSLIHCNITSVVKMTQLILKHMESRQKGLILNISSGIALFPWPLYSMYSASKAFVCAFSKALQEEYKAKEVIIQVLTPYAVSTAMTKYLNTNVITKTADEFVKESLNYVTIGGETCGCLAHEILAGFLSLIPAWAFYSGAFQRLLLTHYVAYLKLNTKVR
Method in brief: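 HEK-293 cells were grown in MEM with 10% FBS at 37 °C under 5% CO2, seeded at 200,000 cells/well, and transfected with 2 µg/well of a 17β-HSD3 expression plasmid. Intact cells then got 50 nM [4-14C]-4-androstene-3,17-dione plus inhibitor in ethanol (0.5% v/v) for 1 h. Radiolabelled steroids were extracted from the medium and quantified. Triplicate; % transformation was used to derive IC50.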

[2] = target: T1, 17-beta-hydroxysteroid dehydrogenase type 3 (Homo sapiens); assay: Inhibition of 17Beta-HSD3 expressed in homogenized HEK293 cells assessed as transformation of [14C]-4-androstene-3,17-dione into [14C]-testosterone in presence of NADPH at 0.01 uM
Method in brief: (§1)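 HEK-293 cells overexpressing 17β-HSD3 were briefly homogenized. The enzyme assay measured conversion of 50 nM [4-14C]-4-androstene-3,17-dione to [14C]-testosterone with NADPH in excess (5 mM). Inhibitor was dissolved in ethanol, and the ethanol-only control was used to derive % inhibition at each concentration. Error 10%.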

[3] = target: T1, 17-beta-hydroxysteroid dehydrogenase type 3 (Homo sapiens); assay: Inhibition of 17Beta-HSD3 expressed in homogenized HEK293 cells assessed as transformation of [14C]-4-androstene-3,17-dione into [14C]-testosterone in presence of NADPH at 0.1 uM; method in brief: as §1

`C[C@]12CC[C@](O)(CN3CCN(Cc4cc(C(F)(F)F)ccc4C(F)(F)F)CC3)C[C@@H]1CC[C@@H]1[C@@H]2CC[C@]2(C)C(=O)CC[C@@H]12` gave an inhibition [1] of 12%, an inhibition [2] of 18% and an inhibition [3] of 85%.
`C[C@]12CC[C@](O)(CN3CCN(C(=O)c4ccc(C(F)(F)F)cc4)CC3)C[C@@H]1CC[C@@H]1[C@@H]2CC[C@]2(C)C(=O)CC[C@@H]12` showed an inhibition [1] of 56%, an inhibition [2] of 22% and an inhibition [3] of 84%.
Molecule `C[C@@H]1CN(C(=O)c2ccccc2)[C@@H](C)CN1C[C@@]1(O)CC[C@@]2(C)[C@@H](CC[C@@H]3[C@@H]2CC[C@]2(C)C(=O)CC[C@@H]32)C1` has an inhibition [1] of 78%, an inhibition [2] of 24% and an inhibition [3] of 87%.
With `C[C@]12CC[C@@]3(C[C@@H]1CC[C@@H]1[C@@H]2CC[C@]2(C)C(=O)CC[C@@H]12)CN(Cc1cc(C(F)(F)F)cc(C(F)(F)F)c1)C(=O)O3` the inhibition [1] was 35%, the inhibition [2] was 12% and the inhibition [3] was 66%.
Work on `C[C@]12CC[C@](O)(CN3CCN(S(=O)(=O)c4ccc(C(F)(F)F)cc4)CC3)C[C@@H]1CC[C@@H]1[C@@H]2CC[C@]2(C)C(=O)CC[C@@H]12` yielded an inhibition [1] of 34%, an inhibition [2] of 21% and an inhibition [3] of 78%.
`C[C@@H]1CN(Cc2ccc(C(F)(F)F)cc2)[C@@H](C)CN1C[C@@]1(O)CC[C@@]2(C)[C@@H](CC[C@@H]3[C@@H]2CC[C@]2(C)C(=O)CC[C@@H]32)C1` showed an inhibition [1] of 36%, an inhibition [2] of 14% and an inhibition [3] of 87%.
For `C[C@@H]1CN(S(=O)(=O)c2ccc(C(F)(F)F)cc2)[C@@H](C)CN1C[C@@]1(O)CC[C@@]2(C)[C@@H](CC[C@@H]3[C@@H]2CC[C@]2(C)C(=O)CC[C@@H]32)C1`, the inhibition [1] was 47%, the inhibition [2] was 79% and the inhibition [3] was 92%.
`C[C@@H]1CN(C(=O)c2cccc(C(F)(F)F)c2)[C@@H](C)CN1C[C@@]1(O)CC[C@@]2(C)[C@@H](CC[C@@H]3[C@@H]2CC[C@]2(C)C(=O)CC[C@@H]32)C1` showed an inhibition [1] of 70%, an inhibition [2] of 28% and an inhibition [3] of 89%.
`C[C@@H]1CN(C(=O)C2CCCCC2)[C@@H](C)CN1C[C@@]1(O)CC[C@@]2(C)[C@@H](CC[C@@H]3[C@@H]2CC[C@]2(C)C(=O)CC[C@@H]32)C1` showed an inhibition [1] of 77%, an inhibition [2] of 24% and an inhibition [3] of 90%.
Work on `C[C@]12CC[C@@]3(C[C@@H]1CC[C@@H]1[C@@H]2CC[C@]2(C)C(=O)CC[C@@H]12)CN(Cc1ccc(C(F)(F)F)cc1)C(=O)O3` yielded an inhibition [1] of 43%, an inhibition [2] of 25% and an inhibition [3] of 80%.
`C[C@]12CC[C@@]3(C[C@@H]1CC[C@@H]1[C@@H]2CC[C@]2(C)C(=O)CC[C@@H]12)CN(Cc1ccc(C(F)(F)F)nc1)C(=O)O3` was tested, and the inhibition [1] was 36%, the inhibition [2] was 3% and the inhibition [3] was 65%.
Work on `C[C@@H]1CN(Cc2ccc(C(F)(F)F)cc2C(F)(F)F)[C@@H](C)CN1C[C@@]1(O)CC[C@@]2(C)[C@@H](CC[C@@H]3[C@@H]2CC[C@]2(C)C(=O)CC[C@@H]32)C1` yielded an inhibition [1] of 21%, an inhibition [2] of 15% and an inhibition [3] of 71%.
For `COc1cccc(CN2C[C@@H](C)N(C[C@@]3(O)CC[C@@]4(C)[C@@H](CC[C@@H]5[C@@H]4CC[C@]4(C)C(=O)CC[C@@H]54)C3)C[C@@H]2C)c1`, the inhibition [1] was 50%, the inhibition [2] was 19% and the inhibition [3] was 87%.
For `C[C@]12CC[C@@]3(C[C@@H]1CC[C@@H]1[C@@H]2CC[C@]2(C)C(=O)CC[C@@H]12)CN(Cc1cccc(C(F)(F)F)c1)C(=O)O3`, the inhibition [1] was 36%, the inhibition [2] was 16% and the inhibition [3] was 80%.
`C[C@]12CC[C@](O)(CN3CCN(Cc4ccc(C(F)(F)F)cc4)CC3)C[C@@H]1CC[C@@H]1[C@@H]2CC[C@]2(C)C(=O)CC[C@@H]12` gave an inhibition [1] of 33%, an inhibition [2] of 14% and an inhibition [3] of 81%.
`C[C@]12CC[C@@]3(C[C@@H]1CC[C@@H]1[C@@H]2CC[C@]2(C)C(=O)CC[C@@H]12)CN(Cc1ccccc1C(F)(F)F)C(=O)O3` was tested, and the inhibition [1] was 35%, the inhibition [2] was 17% and the inhibition [3] was 81%.
`C[C@]12CC[C@](O)(CN3CCN(C(=O)c4ccccc4)CC3)C[C@@H]1CC[C@@H]1[C@@H]2CC[C@]2(C)C(=O)CC[C@@H]12` gave an inhibition [1] of 50%, an inhibition [2] of 17% and an inhibition [3] of 76%.
